Reference: ChEMBL document CHEMBL3580656, “Chrodrimanins I and J from the Antarctic Moss-Derived Fungus Penicillium funiculosum GWT2-24” (J Nat Prod, 2015)

Legend:
[1] = tested on: HL-60; assay: Cytotoxicity against human HL60 cells by sulforhodamine B assay; assay type: functional, cell-based
In short: (§1)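 Four human lines tested (K562, HL-60, HeLa, A-549) with adriamycin as positive control. Potency is expressed as IC50.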

[2] = tested on: Staphylococcus aureus; assay: Antibacterial activity against Staphylococcus aureus; assay type: functional
[3] = tested on: HeLa; assay: Cytotoxicity against human HeLa cells by sulforhodamine B assay; assay type: functional, cell-based; in short: as §1
[4] = tested on: Influenza A virus; assay: Antiviral activity against influenza A virus (A/Puerto Rico/8/34(H1N1)) infected in MDCK cells incubated for 48 hrs assessed as inhibition of virus-induced cytopathic effect by crystal violet staining assay; assay type: functional, organism-based; details: A/Puerto Rico/8/1934(H1N1)
In short: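 Ribavirin served as the positive control. The value is reported as an IC50 in μM.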

[5] = tested on: A549; assay: Cytotoxicity against human A549 cells by sulforhodamine B assay; assay type: functional, cell-based; in short: as §1
[6] = tested on: Escherichia coli; assay: Antibacterial activity against Escherichia coli; assay type: functional
[7] = tested on: K562; assay: Cytotoxicity against human K562 cells by sulforhodamine B assay; assay type: functional, cell-based; in short: as §1

Row | Structure (SMILES) | IC50 [1] | MIC [2] | IC50 [3] | IC50 [4] | IC50 [5] | MIC [6] | IC50 [7]
1 | C[C@@H]1Cc2c3c(cc(O)c2C(=O)O1)O[C@@]1(C)[C@@H](O)C[C@H]2C(C)(C)C(=O)C=C[C@]2(C)[C@@H]1C3 | > 50 µM | > 600 µg/mL | > 50 µM | 21 µM | > 50 µM | > 600 µg/mL | > 50 µM
2 | CC(=O)O[C@@H]1c2c3c(cc(O)c2C(=O)O[C@@H]1C)O[C@@]1(C)[C@@H](O)C[C@H]2C(C)(C)C(=O)C=C[C@]2(C)[C@@H]1C3 | > 50 µM | > 600 µg/mL | > 50 µM | 55 µM | > 50 µM | > 600 µg/mL | > 50 µM
3 | C[C@H]1OC(=O)c2c(O)cc3c(c2[C@H]1O)C[C@H]1[C@@]2(C)C=CC(=O)C(C)(C)[C@@H]2C[C@H](O)[C@]1(C)O3 | > 50 µM | > 600 µg/mL | > 50 µM | > 200 µM | > 50 µM | > 600 µg/mL | > 50 µM
4 | C[C@@H]1Cc2c3c(cc(O)c2C(=O)O1)O[C@@]1(C)[C@@H](O)C[C@H]2C(C)(C)C(=O)CC[C@]2(C)[C@@H]1C3 | > 50 µM | > 600 µg/mL | > 50 µM | > 200 µM | > 50 µM | > 600 µg/mL | > 50 µM
5 | C[C@@H]1Cc2c3c(cc(O)c2C(=O)O1)O[C@@]1(C)[C@@H](O)C[C@H]2C(C)(C)[C@@H](O)CC[C@]2(C)[C@@H]1C3 | > 50 µM | > 600 µg/mL | > 50 µM | 57 µM | > 50 µM | > 600 µg/mL | > 50 µM
6 | CC1(C)C(=O)CC[C@@]2(C)[C@H]1CC[C@]1(C)Oc3cc(O)c4c(c3C[C@@H]21)C[C@@H](O)CC4=O | > 50 µM | > 600 µg/mL | > 50 µM | > 200 µM | > 50 µM | > 600 µg/mL | > 50 µM
7 | CC1(C)C(=O)C=C[C@@]2(C)[C@H]1CC[C@]1(C)Oc3cc(O)c4c(c3C[C@@H]21)C[C@@H](O)CC4=O | > 50 µM | > 600 µg/mL | > 50 µM | > 200 µM | > 50 µM | > 600 µg/mL | > 50 µM
